From EPA's CvTdb concentration-time database

Assays:
[1] = tested on: Rat; assay: concentration in brain after dosing; conditions: 6 h; dosed: Fluorotelomer alcohol 8+2; 80 mg/kg; oral; Female; Harlan Sprague Dawley
[2] = tested on: Rat; assay: concentration in kidney after dosing; conditions: 0.5 h; dosed: Fluorotelomer alcohol 8+2; 24 mg/kg; oral; Male; Harlan Sprague Dawley
[3] = tested on: Rat; assay: concentration in plasma after dosing; conditions: 5 min; dosed: Di-n-butyl phthalate; 20 mg/kg; iv; Male; Sprague-Dawley
[4] = tested on: Rat; assay: concentration in plasma after dosing; conditions: 2 h; dosed: Di-n-butyl phthalate; 50 mg/kg; oral; Male; Sprague-Dawley
[5] = tested on: Rat; assay: concentration in plasma after dosing; conditions: 40 min; dosed: Di-n-butyl phthalate; 50 mg/kg; oral; Male; Sprague-Dawley
[6] = tested on: Rat; assay: concentration in plasma after dosing; conditions: 5 min; dosed: Di-n-butyl phthalate; 50 mg/kg; oral; Male; Sprague-Dawley
[7] = tested on: Rat; assay: concentration in plasma after dosing; conditions: 40 min; dosed: dichloroacetic acid; 40 mg/kg; oral; Female; Harlan Sprague Dawley
[8] = tested on: Rat; assay: concentration in plasma after dosing; conditions: dosed: dichloroacetic acid, 10 mg/kg, oral, Male, Harlan Sprague Dawley
[9] = tested on: human; assay: amount in urine after dosing (mg cumulative excretion); conditions: dosed: trichloroethylene, inhalation, duration: 8 hr
Method in brief: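 Concentration-versus-time or amount-versus-time points were compiled from published in vivo toxicokinetic studies and from two structured collections. The studies were found by PubMed searching, classifier screening and manual review. Points were mostly digitised from plot screenshots with WebPlotDigitizer, otherwise copied from tables, and kept in the reported units. Dose, route, subject details and medium were curated by hand from each paper, and sampling and analytical methods follow each source and were often unreported.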

[10] = tested on: Rat; assay: concentration in liver after dosing; conditions: 864 h; dosed: Perfluorodecanoic acid; 10 mg/kg; oral; Female; Harlan Sprague Dawley
[11] = tested on: Rat; assay: concentration in liver after dosing; conditions: 1 h; dosed: Perfluorodecanoic acid; 10 mg/kg; oral; Male; Harlan Sprague Dawley
[12] = tested on: Rat; assay: concentration in plasma after dosing; conditions: dosed: Perfluorodecanoic acid, 2 mg/kg, iv, Male, F344
[13] = tested on: Rat; assay: concentration in liver after dosing; conditions: 10 h; dosed: Thiodiglycolic Acid; 20 mg/kg; iv; Male; F344
[14] = tested on: Rat; assay: concentration in heart after dosing; conditions: 4 h; dosed: Thiodiglycolic Acid; 20 mg/kg; iv; Female; Harlan Sprague Dawley
[15] = tested on: Rat; assay: concentration in plasma after dosing; conditions: 10 min; dosed: Thiodiglycolic Acid; 20 mg/kg; iv; Female; Harlan Sprague Dawley
[16] = tested on: Rat; assay: concentration in thymus after dosing; conditions: 1 h; dosed: Thiodiglycolic Acid; 20 mg/kg; iv; Male; Harlan Sprague Dawley
[17] = tested on: Rat; assay: concentration in thymus after dosing; conditions: 40 min; dosed: Thiodiglycolic Acid; 20 mg/kg; iv; Female; Harlan Sprague Dawley
[18] = tested on: Rat; assay: concentration in plasma after dosing; conditions: 10 min; dosed: Thiodiglycolic Acid; 20 mg/kg; iv; Female; Harlan Sprague Dawley; remark: listed apart in the source
[19] = tested on: Rat; assay: concentration in plasma after dosing; conditions: 9 h; dosed: Primidone; 30 mg/kg; oral; Male; F344
[20] = tested on: Rat; assay: concentration in plasma after dosing; conditions: 3 h; dosed: Primidone; 130 mg/kg; oral; Female; F344
[21] = tested on: Rat; assay: concentration in plasma after dosing; conditions: 0.25 h; dosed: Primidone; 80 mg/kg; oral; Female; Harlan Sprague-Dawley
[22] = tested on: Rat; assay: concentration in heart after dosing; conditions: 5 h; dosed: Bis 2-Chloroethoxy Methane; 20 mg/kg; iv; Male; F344
[23] = tested on: Rat; assay: concentration in heart after dosing; conditions: 1 h; dosed: Bis 2-Chloroethoxy Methane; 20 mg/kg; iv; Female; F344
[24] = tested on: Rat; assay: concentration in liver after dosing; conditions: 3 h; dosed: Bis 2-Chloroethoxy Methane; 20 mg/kg; iv; Male; F344
[25] = tested on: Rat; assay: concentration in thymus after dosing; conditions: 40 min; dosed: Bis 2-Chloroethoxy Methane; 20 mg/kg; iv; Female; F344
[26] = tested on: Rat; assay: concentration in plasma after dosing; conditions: 5 h; dosed: Bis 2-Chloroethoxy Methane; 20 mg/kg; iv; Female; F344
[27] = tested on: Rat; assay: concentration in plasma after dosing; conditions: 20 min; dosed: Bis 2-Chloroethoxy Methane; 20 mg/kg; iv; Female; F344
[28] = tested on: Rat; assay: concentration in plasma after dosing; conditions: 4 h; dosed: Bis 2-Chloroethoxy Methane; 20 mg/kg; iv; Female; F344
[29] = tested on: Rat; assay: concentration in thymus after dosing; conditions: 10 min; dosed: Bis 2-Chloroethoxy Methane; 20 mg/kg; iv; Female; F344

OCCC(F)(F)C(F)(F)C(F)(F)C(F)(F)C(F)(F)C(F)(F)C(F)(F)C(F)(F)F [Fluorotelomer alcohol 8+2]
Conditions	concentration in brain [ng/g]	concentration in kidney [ng/g]
[1]	1090	–
[2]	–	1800

CCCCOC(=O)c1ccccc1C(=O)O [Mono-n-butyl phthalate]
Conditions	concentration in plasma [ng/mL]
[3]	22800
[4]	3690
[5]	14200
[6]	4780

O=C(O)C(Cl)Cl [dichloroacetic acid]
Conditions	concentration in plasma [ng/mL]
[7]	10600

[8]
Conditions	concentration in plasma [ng/mL]
10 min	438
50 min	158

O=C(O)C(Cl)(Cl)Cl [trichloroacetic acid]
[9]
Conditions	amount in urine
7.504 h, 97 ppm	6.26
7.706 h, 97 ppm	3.69
10.24 h, 54 ppm	5.68
11.01 h, 54 ppm	9.23
23.46 h, 97 ppm	32.7
23.84 h, 97 ppm	36.5
24.26 h, 54 ppm	25.8
24.54 h, 54 ppm	30.2
47.49 h, 97 ppm	113
47.71 h, 97 ppm	101
48.03 h, 54 ppm	88.6
48.27 h, 54 ppm	72
70.31 h, 97 ppm	166
70.67 h, 97 ppm	141
71.68 h, 54 ppm	124
71.91 h, 54 ppm	110
95.13 h, 97 ppm	201
95.58 h, 54 ppm	177
95.7 h, 97 ppm	168
96.05 h, 54 ppm	145
119.2 h, 97 ppm	224
119.67 h, 97 ppm	190
119.76 h, 54 ppm	194
119.83 h, 54 ppm	164
142.97 h, 97 ppm	249
143.27 h, 97 ppm	206
143.82 h, 54 ppm	178
143.83 h, 54 ppm	217
167.26 h, 97 ppm	260
167.56 h, 97 ppm	217
167.82 h, 54 ppm	232
168.41 h, 54 ppm	188
191.33 h, 54 ppm	199
191.56 h, 97 ppm	269
191.61 h, 54 ppm	245
191.66 h, 97 ppm	224

O=C(O)C(F)(F)C(F)(F)C(F)(F)C(F)(F)C(F)(F)C(F)(F)C(F)(F)C(F)(F)C(F)(F)F [Perfluorodecanoic acid]
Conditions	concentration in liver [ng/g]
[10]	59300
[11]	58100

[12]
Conditions	concentration in plasma [ng/mL]
6 h	5760
864 h	777

O=C(O)CSCC(=O)O [Thiodiglycolic Acid]
Conditions	concentration in heart [ng/g]	concentration in liver [ng/g]	concentration in plasma [ng/mL]	concentration in thymus [ng/g]
[13]	–	630	–	–
[14]	348	–	–	–
[15]	–	–	38100	–
[16]	–	–	–	1900
[17]	–	–	–	3380
[18]	–	–	40400	–

CCC1(c2ccccc2)C(=O)NC(=O)NC1=O [Phenobarbital]
Conditions	concentration in plasma [ng/mL]
[19]	2930
[20]	5510
[21]	400

ClCCOCOCCCl [Bis 2-Chloroethoxy Methane]
Conditions	concentration in heart [ng/g]	concentration in liver [ng/g]	concentration in plasma [ng/mL]	concentration in thymus [ng/g]
[22]	54.3	–	–	–
[23]	1380	–	–	–
[24]	–	130	–	–
[25]	–	–	–	6590
[26]	–	–	17.2	–
[27]	–	–	3810	–
[28]	–	–	63.4	–
[29]	–	–	–	50600
